How the values were obtained:
[1] = Metabolic stability in human liver microsomes assessed as percent of residual drug in presence of NADPH incubated for 40 mins by LC-ESI-MS/MS method; type: ADME, Microsome; details: liver microsomes, read-out: Stability
Summary of the method: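 Test article incubated in duplicate with human liver microsomes (0.5 mg/mL protein) in 100 mM potassium phosphate pH 7.4. Started with 1 mM NADPH. Stopped with acetonitrile at 0, 10, 20 and 40 min. LC-MS/MS peak area at 40 min reported as percent of 0 min. No-NADPH control incubated for 40 min.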

[2] = Cytotoxicity against human NCI-ADR-RES cells overexpressing P-gp 1 assessed as inhibition of tumor growth incubated for 72 hrs by luminometry; type: functional, cell-based
Summary of the method: (§1)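 Cells seeded at 5000 per well in DMEM with 10% serum and left overnight. Compound added from DMSO dilutions (0.4% DMSO final) for 72 h. After 5 min at room temperature, ATPLite two-step lysis and substrate added, 5 min incubation, then luminescence read. Values are the mean of at least two experiments.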

HCT-116 = test: Cytotoxicity against human HCT116 cells assessed as inhibition of tumor growth incubated for 72 hrs by luminometry; type: functional, cell-based; details: HCT-116, 72 h; summary of the method: as §1
Heat shock protein HSP90 [3] = molecular target: T1, Heat shock protein HSP90 (Homo sapiens, UniProt P07900+P08238); test: Inhibition of human HSP90 using BODIPY labelled geldanamycin as substrate by fluorescence polarization assay; type: protein assay
Heat shock protein HSP90 [4] = molecular target: T1, Heat shock protein HSP90; test: Inhibition of human HSP90 in HCT116 cells expressing Her2 gene assessed as degradation of Her2 after 4 hrs by luciferase reporter gene assay; type: cell-based; details: hct-116
Summary of the method: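 HCT116 cells stably transfected with Her2 kinase domain (aa 641–975) fused to firefly luciferase. Seeded at 10 000 per well in DMEM with 10% serum and left overnight. Compound added from DMSO (0.4% final) for 4 h. Steady-Glo added at room temperature for 5 min, then luminescence read.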

[5] = Oral bioavailability in Swiss nude mouse at 10 mg/kg by LC-ESI-MS/MS method; type: ADME, organism-based; details: in vivo
Summary of the method: (§2)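 Mice dosed by oral gavage, vehicle DMA/PEG300/EtOH/H2O (3/40/12/45, v/v/v/v). Blood drawn by cardiac puncture into EDTA plasma. Three or five animals per time point. Plasma precipitated with acetonitrile plus internal standard. Quantified by LC-ESI-MS/MS against a 10–10 000 ng/mL standard curve with QC samples. Noncompartmental analysis.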

[6] = AUC in Swiss nude mouse at 10 mg/kg, po by LC-ESI-MS/MS method; type: ADME, organism-based; design: dose 10 mg/kg, route oral; details: plasma; summary of the method: as §2
[7] = Cmax in Swiss nude mouse at 10 mg/kg, po by LC-ESI-MS/MS method; type: ADME, organism-based; design: dose 10 mg/kg, route oral; details: in vivo; summary of the method: as §2
[8] = Tmax in Swiss nude mouse at 10 mg/kg, po by LC-ESI-MS/MS method; type: ADME, organism-based; design: dose 10 mg/kg, route oral; details: in vivo; summary of the method: as §2
[9] = AUC in Swiss nude mouse at 2.5 mg/kg, iv by LC-ESI-MS/MS method; type: ADME, organism-based; design: dose 2.5 mg/kg, route intravenous; details: plasma
Summary of the method: (§3)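 Intravenous dose in mice, vehicle DMA/PEG300/EtOH/H2O 3/40/12/45. Sampling at 5, 15, 30, 60, 120, 240, 480 and 720 min, three or five animals per time point. Cardiac-puncture EDTA plasma. Acetonitrile protein precipitation with internal standard, then LC-ESI-MS/MS (10–10 000 ng/mL curve). Parameters by noncompartmental fit.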

[10] = Half life in Swiss nude mouse at 2.5 mg/kg, iv by LC-ESI-MS/MS method; type: ADME, organism-based; design: dose 2.5 mg/kg, route intravenous; details: in vivo; summary of the method: as §3
[11] = Volume of distribution in Swiss nude mouse at 2.5 mg/kg, iv by LC-ESI-MS/MS method; type: ADME, organism-based; design: dose 2.5 mg/kg, route intravenous; details: in vivo; summary of the method: as §3
Mus musculus = test: Hepatic clearance in Swiss nude mouse at 2.5 mg/kg, iv by LC-ESI-MS/MS method; type: ADME, organism-based, Liver; design: dose 2.5 mg/kg, route intravenous; details: in vivo; summary of the method: as §3

Compound	remaining at 40 min [1]	IC50 [2]	IC50 (HCT-116)	IC50 (Heat shock protein HSP90 [3])	IC50 (Heat shock protein HSP90 [4])	further results
Nc1ncnc2c1nc(Sc1cc3c(cc1Br)C(=O)CC3)n2CCC1CCN(C=O)CC1	30%	100000 nM	270 nM	60 nM	60 nM	
Nc1ncnc2c1nc(Sc1cc3c(cc1Br)OCO3)n2CCC1CCNCC1	78%	> 100000 nM	4600 nM	470 nM	950 nM	
Nc1ncnc2c1nc(Sc1cc3c(cc1Br)OCO3)n2CCC1CCN(C(=O)C2CCCC2)CC1	0%	370 nM	1300 nM	250 nM	250 nM	
CC(=O)C(=O)N1CCC(CCn2c(Sc3cc4c(cc3Br)OCO4)nc3c(N)ncnc32)CC1	2%	100000 nM	270 nM	110 nM	34 nM	
Nc1ncnc2c1nc(Sc1cc3c(cc1Br)OCO3)n2CCC1CCOCC1	0%		590 nM	57 nM	90 nM	
Nc1ncnc2c1nc(Sc1cc3c(cc1Br)OCC3)n2CCC1CCN(C=O)CC1	5%	86000 nM	1200 nM	400 nM	280 nM	
Nc1ncnc2c1nc(Sc1cc3c(cc1Br)OCO3)n2CCC1CCN(C(=O)[C@@H]2CCCN2)CC1	38%	89000 nM	830 nM	60 nM	190 nM	
CN(C)CC(=O)N1CCC(CCn2c(Sc3cc4c(cc3Br)OCO4)nc3c(N)ncnc32)CC1		100000 nM	200 nM	70 nM	80 nM	
Nc1ncnc2c1nc(Sc1cc3ccoc3cc1Br)n2CCC1CCN(C=O)CC1	51%	7900 nM	4400 nM	900 nM	660 nM	
CC(=O)N1CCC(CCn2c(Sc3cc4c(cc3Br)OCO4)nc3c(N)ncnc32)CC1	17%	3000 nM	730 nM	60 nM	90 nM	
C[C@H](O)C(=O)N1CCC(CCn2c(Sc3cc4c(cc3Br)CCO4)nc3c(N)ncnc32)CC1	21%	11000 nM	210 nM	34 nM	28 nM	
C[C@H](N)C(=O)N1CCC(CCn2c(Sc3cc4c(cc3Br)OCO4)nc3c(N)ncnc32)CC1	69%	100000 nM	1200 nM	110 nM	200 nM	
Cn1nnnc1N1CCC(CCn2c(Sc3cc4c(cc3Br)OCO4)nc3c(N)ncnc32)CC1	0%	130 nM	62 nM	45 nM	31 nM	
CCCC(=O)N1CCC(CCn2c(Sc3cc4c(cc3Br)OCO4)nc3c(N)ncnc32)CC1	0%	2000 nM	850 nM	300 nM		
Nc1ncnc2c1nc(Sc1cc3c(cc1Br)CCC3)n2CCC1CCN(C=O)CC1	1%	230 nM	20 nM	20 nM		
Nc1ncnc2c1nc(Sc1cc3c(cc1Br)OCO3)n2CC[C@@H]1CCCCN1C=O				180 nM		
CN1CCOc2cc(Sc3nc4c(N)ncnc4n3CCC3CCN(C=O)CC3)c(Br)cc21		100000 nM	250 nM	65 nM	32 nM	
CC(C)(O)C(=O)N1CCC(CCn2c(Sc3cc4c(cc3Br)OCO4)nc3c(N)ncnc32)CC1				> 5000 nM		
CN1CCOc2cc(Br)c(Sc3nc4c(N)ncnc4n3CCC3CCN(C=O)CC3)cc21	0%	20000 nM	1500 nM	310 nM	210 nM	

Compound	remaining at 40 min [1]	IC50 [2]	IC50 (HCT-116)	IC50 (Heat shock protein HSP90 [3])	IC50 (Heat shock protein HSP90 [4])	further results
C[C@H](O)C(=O)N1CCC(CCn2c(Sc3cc4c(cc3Cl)OCO4)nc3c(N)ncnc32)CC1	32%	20000 nM	2700 nM	650 nM	540 nM	
CC(C)(N)C(=O)N1CCC(CCn2c(Sc3cc4c(cc3Br)OCO4)nc3c(N)ncnc32)CC1		50000 nM	1600 nM	180 nM	960 nM	
Nc1ncnc2c1nc(Sc1cc3c(cc1Br)OCO3)n2CCC1CCN(CC(F)(F)F)CC1				600 nM		
Nc1ncnc2c1nc(Sc1cc3c(cc1Br)CCO3)n2CCC1CCN(C=O)CC1		1800 nM	90 nM	40 nM	10 nM	
Nc1ncnc2c1nc(Sc1cc3c(cc1Br)OCO3)n2CC[C@H]1CCCCN1C=O				190 nM		
Nc1ncnc2c1nc(Sc1cc3c(cc1Cl)OCO3)n2CCC1CCN(C=O)CC1	31%	7600 nM	1400 nM	210 nM	92 nM	
Nc1ncnc2c1nc(Sc1cc3occc3cc1Br)n2CCC1CCN(C=O)CC1	53%	1100 nM	260 nM	59 nM	48 nM	bioavailability [5]: 131%; AUC [6]: 4610 ng·h/mL; Cmax [7]: 2230 ng/mL; Tmax [8]: 30 min; AUC [9]: 880 ng·h/mL; half-life [10]: 18 min; Vd [11]: 1.06 L/kg; CLH (Mus musculus): 47.35 mL/min/kg
Nc1ncnc2c1nc(Sc1cc3c(cc1Br)OCO3)n2CCC1CCC(F)(F)CC1	15%			1000 nM		
Nc1ncnc2c1nc(Sc1cc3c(cc1Br)OCO3)n2CCc1ccccc1Br [BROMODERIVATIVE]	< 1%		200 nM	30 nM	50 nM	
N#Cc1cc2c(cc1Sc1nc3c(N)ncnc3n1CCC1CCN(C=O)CC1)OCO2	81%		25000 nM	210 nM	250 nM	
Nc1ncnc2c1nc(Sc1cc3c(cc1Br)OCO3)n2CCC1CCN(CC2CCCCC2)CC1	10%	722 nM	1000 nM	240 nM	250 nM	
C#CCN1CCC(CCn2c(Sc3cc4c(cc3Br)OCO4)nc3c(N)ncnc32)CC1	10%	700 nM	740 nM	110 nM	100 nM	
CC(C)C[C@H](N)C(=O)N1CCC(CCn2c(Sc3cc4c(cc3Br)OCO4)nc3c(N)ncnc32)CC1	44%	34000 nM	890 nM	68 nM	110 nM	
Nc1ncnc2c1nc(Sc1cc3c(cc1Br)OCO3)n2CCc1ccccc1F	< 1%		200 nM	30 nM	50 nM	
CC(C)(C)n1nnnc1N1CCC(CCn2c(Sc3cc4c(cc3Br)OCO4)nc3c(N)ncnc32)CC1				1800 nM		
CC(C)CN1CCC(CCn2c(Sc3cc4c(cc3Br)OCO4)nc3c(N)ncnc32)CC1		1980 nM		700 nM	110 nM	
Nc1ncnc2c1nc(Sc1cc3c(cc1Br)OCO3)n2CCC1CCN(C(=O)C2CC2)CC1	1%	930 nM	650 nM	110 nM	110 nM	
Nc1ncnc2c1nc(Sc1cc3c(cc1Br)OCO3)n2CCc1ccccc1Cl [CHLORODERIVATIVE]	< 1%		200 nM	30 nM	50 nM	

— ChEMBL document CHEMBL2169772, “Discovery of (2S)-1-[4-(2-{6-amino-8-[(6-bromo-1,3-benzodioxol-5-yl)sulfanyl]-9H-purin-9-yl}ethyl)piperidin-1-yl]-2-hydroxypropan-1-one (MPC-3100), a purine-based Hsp90 inhibitor” (J Med Chem, 2012)
